Measurements from PubChem BioAssay AID1027 (Sanford-Burnham Center for Chemical Genomics, 2008).
In all, about 200,000 compounds went through this assay and fewer than 10 were called active.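 How the source made its calls: active means luciferase activation factor, scaled between plate controls, of at least 2 with compound at 10 µM; inactive means the rest.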 The list is a sample of the results.

Biological target: Luciferin 4-monooxygenase (Photinus pyralis) (UniProt P08659)
Assay: FLuc activators, initial screening, artefact control for FLuc-dependent activation tests, biochemical, ATPlite luminescence (AID 1027)
Details: ATPlite luciferase biochemical, 10 min, at 10 µM, hits give high values, 0 = ATP-free wells, 1 = DMSO control
Outline: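 Material: Luciferase/luciferin reagent mix | Doses: Test compounds dosed from 2 mM stocks in 100% DMSO | Timing: 10 min incubation after luciferase reagent addition, room temperature | Measured by: Luminescence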

Chain of Luciferin 4-monooxygenase (Photinus pyralis) (P08659 whole entry, looked up): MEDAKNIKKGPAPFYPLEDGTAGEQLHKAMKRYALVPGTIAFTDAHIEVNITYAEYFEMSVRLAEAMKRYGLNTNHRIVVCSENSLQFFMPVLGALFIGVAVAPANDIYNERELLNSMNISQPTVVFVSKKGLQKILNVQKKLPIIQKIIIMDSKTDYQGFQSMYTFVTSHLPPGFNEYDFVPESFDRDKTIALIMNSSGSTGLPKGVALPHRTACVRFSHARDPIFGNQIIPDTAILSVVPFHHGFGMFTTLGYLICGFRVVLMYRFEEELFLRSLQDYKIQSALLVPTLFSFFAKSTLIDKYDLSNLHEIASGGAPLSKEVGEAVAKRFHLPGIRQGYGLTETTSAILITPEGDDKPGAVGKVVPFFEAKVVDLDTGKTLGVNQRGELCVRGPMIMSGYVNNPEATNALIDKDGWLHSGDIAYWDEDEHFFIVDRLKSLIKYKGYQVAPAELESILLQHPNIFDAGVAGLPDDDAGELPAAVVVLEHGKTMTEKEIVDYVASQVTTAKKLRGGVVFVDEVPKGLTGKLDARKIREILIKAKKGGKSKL

Activation factor, inactive:
COc1cc(OC)nc(N/N=C(\c2ccccc2)c2ccncc2)n1 1
CCn1ccnc1CN(C)Cc1nc(-c2ccc3c(c2)OCO3)no1 1
CCOC(=O)Cc1csc(SCC(=O)NC(C)C23CC4CC(CC(C4)C2)C3)n1 (stereo unspecified) 1
COc1ccc(C(=O)NC(=S)Nc2ccccc2N2CCN(S(C)(=O)=O)CC2)cc1OC 1.1
N#C/C(=C(/O)COC(=O)COc1ccc(Cl)cc1)c1nc2ccccc2[nH]1 1
O=C(Nc1ccc([N+](=O)[O-])cc1)C1CC12CCC2 (stereo unspecified) 1
COC(=O)c1c(C)oc2ccc(N(C(=O)Oc3ccccc3)S(=O)(=O)c3ccccc3)cc12 1.1
Cc1ccc(Cl)cc1NC(=S)N(CCN(C)C)Cc1cccs1 1.1
Cc1cc(/C=N/NC(N)=O)c(C)n1C1CCCCC1 1
COC(=O)C(C)N=Cc1ccccc1 (stereo unspecified) 1.1
CN(c1ccccc1)S(=O)(=O)c1ccc(Cl)c(C(=O)NCCc2c[nH]c3ccccc23)c1 1
COc1cccc(OC)c1C(=O)NC(=S)NCc1ccco1 1
CCn1c(/C=C/Nc2ccccc2)[n+](CC)c2ccc(C(=O)OCC(F)(F)F)cc21 1
CCOc1ccc(NC(=S)N2CCC(N(C)CC3CCCO3)CC2)cc1 (stereo unspecified) 1
Cc1nc(CN2CCN(C(=O)CCc3nnc(Cc4c[nH]c5ccccc45)o3)CC2)cs1 1
O=C(NCc1ccc(F)cc1)C(c1ccccc1)N(C(=O)c1csnn1)C1CC1 (stereo unspecified) 1.1
Cc1ccc(CC2S/C(=C(/C#N)C(=O)N3CCOCC3)N(c3ccccc3)C2=O)cc1 (stereo unspecified) 1.1
C/C=N/NC(=O)CCCC(=O)N/N=C/C 1
C/C(=N/NS(=O)(=O)c1ccccc1)c1ccc(NC(=O)C(F)(F)F)cc1 1
Cc1cc(OC(=O)c2ccccc2Cl)ccc1N1C(=O)CCC1=O 0.3
Cc1ccc(S(=O)(=O)N2CCN(CC(=O)N/N=C/c3ccc(Br)s3)CC2)cc1 1.1
O=C(c1ccc(S(=O)(=O)c2ccccc2)cc1)N1CCCCCC1 1
O=C1N/C(=C/c2cccs2)C(=O)N1Cc1ccc(F)cc1 1
CC1=CC=CN2C1=NC(=O)CC2(C)C(=O)N(CC(=O)NC1CCCC1)c1ccccc1C (stereo unspecified) 1.1
Cc1cc(C)n(CCNC(=O)CC2C(=O)NCCN2Cc2ccc(C)o2)n1 (stereo unspecified) 1
O=C(NNC(=S)NCCCN1CCOCC1)c1ccncc1 1.1
COc1cc(/C=C/C(=O)N2c3ccccc3Sc3ccc(C(F)(F)F)cc32)cc(OC)c1OC 1
CC(=O)Nc1ccc(NC(=S)NC(=O)c2ccc([N+](=O)[O-])c(C)c2)cc1 0.9
O=C(COC(=O)C1CCN(S(=O)(=O)c2ccc3c(c2)OCCO3)CC1)Nc1ccccc1OC(F)F 1
CCc1ccc(OCC(=O)OCC(=O)c2c(N)n(C)c(=O)n(C)c2=O)cc1 1.1
O=C(c1ccc(-c2ccccc2)cc1)C1CCCN(C(=O)c2cncs2)C1 (stereo unspecified) 1.1
O=C(CSC1CC(=O)N(CCc2ccccc2)C1=O)Nc1ccc(Cl)cc1 (stereo unspecified) 1
CC(=O)Nc1ccc(Nc2nc3c(S(=O)(=O)c4ccc(C)c(C)c4)nnn3c3ccccc23)cc1 1
COc1cccc(CNC(=O)Cc2csc(Nc3nc(=S)[nH]c4ccccc34)n2)c1 1.1
CCn1c(-c2ccncc2)n[nH]c1=S 1
O=C(COC(=O)c1cccc(Br)c1)Nc1cccc2c1C(=O)c1ccccc1C2=O 1
O=c1[nH]n2c(-c3ccccc3)nc(O)c2c2ccccc12 1
N/C(Cc1ccc([N+](=O)[O-])cc1)=N\OC(=O)C1CCCCC1 1
Cc1c(-c2cccc(Cl)c2)nc2ccccc2c1C(=O)OCC(=O)N(C)C1CCS(=O)(=O)C1 (stereo unspecified) 1
COCCCNCCOCCOc1ccc(Cl)cc1Br 1
CC(=O)Nc1ccc(SCC(=O)Nc2ccccc2Oc2ccccc2)cc1 1
Cc1cc(Oc2ccc(Cl)cc2)nc(SCC(=O)c2ccccc2)n1 1
C/C(=N\Nc1ccc([N+](=O)[O-])cc1)c1ccc(-n2nncc2C(C)(C)C)cc1 1
Cc1cccc(C)c1NC(=O)CNC(=O)Cc1ccc(Br)cc1 1.1
Cc1ccc(C(=O)C(=S)N2CCOCC2)cc1 1.1
Cc1ccc(N(CCC(=O)O)S(=O)(=O)c2cccc(C(F)(F)F)c2)cc1 1
Cc1ccc(NN=Nc2nc3c([nH]2)c(=O)n(C)c(=O)n3C)cc1 1
O=C(N/N=C/c1ccc(Cl)cc1)c1nc2ccc([N+](=O)[O-])cc2c(=O)[nH]1 1
CC(=O)Nc1ccc(NC(=O)CSc2nnc(COc3ccccc3C)n2CC2CCCO2)cc1 (stereo unspecified) 1
Fc1cc(Br)ccc1NC(=S)Nc1cccnc1 1.1
O=c1cc(CN2CCN(S(=O)(=O)/C=C/c3ccccc3)CC2)c2ccc(O)cc2o1 1
CC1(C)CN(c2ccc(-c3ccnc4ncnn34)cc2)C1=O 1
CN(C)CCOc1ccc(Cl)cc1C(C)(C)C 1.1
CCNC(=S)N1CCN(c2ncccn2)CC1 1
CCc1nnc(NS(=O)(=O)c2ccc(NC(=S)NC(=O)/C=C/c3cccs3)cc2)s1 1
COC(=O)C[n+]1cccc2ccccc21 1
Cc1cccc(N2CCN(C(=O)c3cccc(S(=O)(=O)N4CCc5ccccc5C4)c3)CC2C)c1 (stereo unspecified) 1.1
CC(=O)NC(Cc1ccc(F)c(F)c1)C(=O)NC1CCN(C(=O)c2ccc(C)cc2)CC1 (stereo unspecified) 1.1
CCCCN(CC)C(=O)c1ccccc1Oc1ccccc1 1
Cc1ccccc1C1CC(c2cccs2)=NN1S(C)(=O)=O (stereo unspecified) 1.1
CCn1nc(C)cc1C(=O)N1CCCC(C(=O)c2cccc(OC)c2)C1 (stereo unspecified) 0.9
C=C(C)c1cccc(C(C)(C)NC(=O)NCCN(CC)CC)c1 1
Clc1ccc(-c2csc(-c3ccncc3)n2)cc1 0.9
COCCNC(=S)Nc1cc(S(=O)(=O)N2CCOCC2)ccc1N1CCCCC1 1
CC(C)OCCCNC(=O)c1ccc(C2SCC(=O)N2Cc2ccco2)cc1 (stereo unspecified) 1
COc1cccc(-n2c(=S)[nH]c3c(oc4ccccc43)c2=O)c1 1
CCc1cc(CNC(=O)CC2C(=O)NCCN2CC2CCCCC2)on1 (stereo unspecified) 1.1
CCCCOC(=O)c1ccc(NC(c2ccc(C)cc2)P(=O)(OC)OC)cc1 (stereo unspecified) 1
CC1=C(C(=O)Nc2cc(C)ccn2)C(c2cnn(C)c2)C2=C(CC(c3ccccc3)CC2=O)N1 (stereo unspecified) 1.1
COc1cc(NC(=O)CSc2nnc3ccc(-c4ccncc4)nn23)cc(OC)c1 1
COc1ccc(CN2CCNC(=O)C2CC(=O)N(C)Cc2ccccn2)cc1OC (stereo unspecified) 1
Cc1cc(C(=O)N/N=C\C(Br)=C\c2ccccc2)c(C)o1 0.8
O=C(Cn1nnc2ccccc2c1=O)NCc1ccc(Cl)cc1 1
O=C1CCCN1CCCNC(=S)Nc1ccc(F)c(Cl)c1 1
Cc1c(CN2CCCC(C(=O)c3cccc(Cl)c3)C2)c(=O)n(-c2ccccc2)n1C (stereo unspecified) 1
Cc1ccc(-c2csc(NC(=O)Cn3[nH]c(=O)c4ccccc4c3=O)n2)cc1 1
CC[n+]1c(C)n(-c2ccccc2)c2ccc(NC(C)=O)cc21 1
O=S(=O)(c1ccccc1)c1nc(-c2ccccc2F)oc1NCc1cccnc1 1.1
C/C(=N\NC(=S)NCc1ccccc1)c1ccc(Cl)cc1 1
CCCc1cc(-c2nc(-c3ccc(C)cc3)cs2)ccn1 1
CSCC[C@H](NC(=O)OC(C)(C)C)C(=O)N/N=C/c1cc2ccc(C)cc2nc1Cl 1.1
CCOC(=O)c1[nH]c2c(c1-c1ccccc1)C(=O)CC(c1ccc(Cl)cc1)C2 (stereo unspecified) 1
Cc1ccc(-n2ncc3c(=O)n(-c4ccc(C)c(C)c4)c(-c4ccco4)nc32)cc1 1
COc1cc(NC(=O)COC(=O)CSc2ccc3ccccc3c2)c(C)cc1[N+](=O)[O-] 1.1
CNC(=O)c1[nH]cnc1C(=O)N[C@@H](CC(C)C)C(=O)OCc1ccccc1 1.1
CCN(CCCNC(=O)CCn1c(=O)[nH]c2ccsc2c1=O)c1ccccc1 1
CCc1ccc(C2C(C#N)=C(N)N(N(C)C)C3=C2C(=O)CCC3)s1 (stereo unspecified) 1
O=C(CCCNS(=O)(=O)c1cccc2nsnc12)NCCN1CCN(c2ccccc2F)CC1 1.1
Cc1ccc(NC(=O)CSc2nc(CSc3ccc(C)cc3)cc(=O)[nH]2)cc1 0.9
Cc1cccc(N2CCN(C(=O)c3cnn4c(C(F)F)cc(-c5ccccc5)nc34)CC2)c1C 1
Cc1ccc(NC(=O)CN2CCCCC2)c2c1CC(C)(C)O2 1
CC[C@H](C)[C@@H](C(=O)N1CCNCC1)n1cc([C@@H](N)Cc2ccc(O)cc2)nn1 1.1
CCN(CC)CCNc1nc(-c2ccc(OC(F)F)cc2)c(C)s1 1
CNC(=O)/C(C#N)=C/c1c(F)cccc1Cl 1
Clc1ccc(-c2cc(C3CCNCC3)[nH]n2)c(Cl)c1 1
COc1ccc(C2=NN(c3nc4ccccc4s3)C(=O)C2)cc1 0.4
